# What was measured:
# [1] = Stability in phosphate buffer assessed as half life of prodrug hydrolysis at 5 mg at pH 7 by HPLC; format: physicochemical
# Procedure, shortened: (§1)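 In 100 mM sodium phosphate buffer, 5 mg prodrug per 2 mL, shaken at 37 °C, triplicate runs. Timed aliquots dried, taken up in methanol, and quantified by HPLC with fluorescence detection. Prodrug loss fit to first-order decay, Ct versus C0; half-life obtained from the rate constant.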
# [2] = Stability in phosphate buffer assessed as half life of camptothecin formation at 5 mg at pH 6.6 by HPLC; format: physicochemical; conditions: in vitro
# Procedure, shortened: (§2)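 Prodrug (5 mg) in 2 mL 100 mM sodium phosphate buffer on shaker at 37 °C, in triplicate. Aliquots taken at set times, dried, reconstituted in methanol, and analysed by HPLC with fluorescence detection. CPT appearance fit to first-order kinetics, Ct versus C∞; half-life derived from the rate constant.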
# [3] = test system: A549; experiment: Cytotoxicity against human A549 cells after 48 hrs by MTT method; format: functional, cell-based; conditions: A549, 48 h
# Procedure, shortened: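 A549 cells grown in DMEM/F-12 with 10% FBS, 37 °C, 5% CO2; seeded 10,000 cells/well, attached 24 h, then exposed in triplicate to 30 dilutions for 48 h. Washed with PBS, MTT added 5 h at 37 °C in dark, crystals dissolved in SDS/DMF:water, absorbance 570 nm (reference 690 nm). Viability relative to drug-free controls; IC50 from variable-slope sigmoidal fit.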
# [4] = Stability in phosphate buffer assessed as half life of camptothecin formation at 5 mg at pH 7.4 by HPLC; format: physicochemical; conditions: in vitro; procedure, shortened: as §2
# [5] = Stability in phosphate buffer assessed as half life of prodrug hydrolysis at 5 mg at pH 7.4 by HPLC; format: physicochemical; conditions: in vitro; procedure, shortened: as §1
# [6] = Stability in phosphate buffer assessed as half life of camptothecin formation at 5 mg at pH 7 by HPLC; format: physicochemical; procedure, shortened: as §2
# [7] = Stability in phosphate buffer assessed as half life of prodrug hydrolysis at 5 mg at pH 6.6 by HPLC; format: physicochemical; conditions: in vitro; procedure, shortened: as §1
Structure (SMILES),t1/2 [1],t1/2 [2],IC50 [3],t1/2 [4],t1/2 [5],t1/2 [6],t1/2 [7]
CC[C@@]1(OC(=O)CN)C(=O)OCc2c1cc1n(c2=O)Cc2cc3ccccc3nc2-1,1.802 h,11.54 h,12.2 nM,10.79 h,1.774 h,11.26 h,2.564 h
CC[C@@H](N)C(=O)O[C@]1(CC)C(=O)OCc2c1cc1n(c2=O)Cc2cc3ccccc3nc2-1,3.197 h,28.25 h,4.1 nM,25.34 h,2.934 h,26.27 h,4.68 h
CC[C@@]1(O)C(=O)OCc2c1cc1n(c2=O)Cc2cc3ccccc3nc2-1 [CAMPTOTHECIN],–,–,5.38 nM,–,–,–,–
CC[C@@]1(OC(=O)[C@@H](C)N)C(=O)OCc2c1cc1n(c2=O)Cc2cc3ccccc3nc2-1,2.828 h,21.31 h,120 nM,15.47 h,2.496 h,16.3 h,4.336 h
CCC[C@@H](N)C(=O)O[C@]1(CC)C(=O)OCc2c1cc1n(c2=O)Cc2cc3ccccc3nc2-1,4.119 h,38.26 h,5.2 nM,32.31 h,2.926 h,36.7 h,4.652 h

# Source: ChEMBL document CHEMBL1154765, “A series of alpha-amino acid ester prodrugs of camptothecin: in vitro hydrolysis and A549 human lung carcinoma cell cytotoxicity” (J Med Chem, 2010)
